Assay results published in BindingDB's records for doi:10.1021/acs.jmedchem.9b01065 (Colorado State University, 2019).

Columns and labels:
[1] = biological target: T1, DNA topoisomerase 2-alpha (Homo sapiens, UniProt P11388); assay: Inhibition of topoisomerase 2alpha in human SW620 organoids transfected with VimPro-GFP reporter assessed as reversion of epithelial-mesenchymal transition by measuring reduction in vimentin expression after 72 hrs by Hoechst 33342 staining based GFP reporter gene assay
T1 sequence (P11388 whole entry): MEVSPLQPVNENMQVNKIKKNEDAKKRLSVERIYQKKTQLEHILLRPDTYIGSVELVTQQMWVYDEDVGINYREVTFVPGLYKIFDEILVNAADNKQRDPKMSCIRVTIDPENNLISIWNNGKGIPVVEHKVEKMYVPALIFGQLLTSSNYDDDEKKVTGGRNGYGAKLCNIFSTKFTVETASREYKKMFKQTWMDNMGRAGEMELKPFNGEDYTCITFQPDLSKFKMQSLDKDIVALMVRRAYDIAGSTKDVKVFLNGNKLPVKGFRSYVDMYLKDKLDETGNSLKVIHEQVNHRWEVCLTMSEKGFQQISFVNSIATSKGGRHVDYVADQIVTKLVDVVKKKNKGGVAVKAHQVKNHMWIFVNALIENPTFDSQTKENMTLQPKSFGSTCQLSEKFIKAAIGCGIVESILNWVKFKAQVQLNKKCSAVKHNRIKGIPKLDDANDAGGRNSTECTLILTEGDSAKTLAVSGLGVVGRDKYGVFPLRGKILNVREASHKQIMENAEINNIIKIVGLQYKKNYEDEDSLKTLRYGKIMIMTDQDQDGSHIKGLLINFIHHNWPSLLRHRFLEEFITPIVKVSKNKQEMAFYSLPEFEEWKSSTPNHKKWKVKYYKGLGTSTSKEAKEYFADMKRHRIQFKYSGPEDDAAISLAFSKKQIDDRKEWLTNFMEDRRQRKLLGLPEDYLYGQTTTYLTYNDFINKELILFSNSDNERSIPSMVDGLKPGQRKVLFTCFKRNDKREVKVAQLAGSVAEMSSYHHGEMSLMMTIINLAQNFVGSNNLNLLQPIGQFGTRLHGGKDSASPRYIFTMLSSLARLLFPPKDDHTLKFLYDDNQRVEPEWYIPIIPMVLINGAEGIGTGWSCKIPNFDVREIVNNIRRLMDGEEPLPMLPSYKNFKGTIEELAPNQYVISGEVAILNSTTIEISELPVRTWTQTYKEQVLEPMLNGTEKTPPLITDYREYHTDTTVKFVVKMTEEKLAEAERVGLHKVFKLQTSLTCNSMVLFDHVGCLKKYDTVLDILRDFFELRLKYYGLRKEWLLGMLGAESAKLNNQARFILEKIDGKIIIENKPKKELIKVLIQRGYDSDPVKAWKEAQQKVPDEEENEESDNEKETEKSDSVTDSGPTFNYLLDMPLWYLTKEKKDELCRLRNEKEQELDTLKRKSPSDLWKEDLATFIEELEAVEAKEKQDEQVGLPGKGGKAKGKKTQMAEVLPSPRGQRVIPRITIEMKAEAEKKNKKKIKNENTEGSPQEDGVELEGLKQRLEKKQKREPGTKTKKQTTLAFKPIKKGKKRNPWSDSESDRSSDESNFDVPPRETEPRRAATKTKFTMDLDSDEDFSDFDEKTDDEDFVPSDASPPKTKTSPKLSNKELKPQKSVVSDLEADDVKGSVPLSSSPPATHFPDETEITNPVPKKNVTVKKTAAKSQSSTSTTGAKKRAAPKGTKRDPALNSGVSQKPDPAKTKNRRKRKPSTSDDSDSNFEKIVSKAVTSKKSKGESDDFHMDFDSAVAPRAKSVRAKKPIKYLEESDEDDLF
Method in brief: (§1)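 SW620 cells stably carrying VimPro-GFP or EcadPro-mCherry (puromycin selected) grown as organoids and dosed 72 h. Stained with 16 μM Hoechst 33342 for 1 h and imaged as 15 z-layers, 26.5 μm apart. Nuclei segmented and GFP- or mCherry-positive cells counted above background thresholds. Percent positive cells normalised to DMSO.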

[2] = biological target: T1, DNA topoisomerase 2-alpha; assay: Inhibition of topoisomerase 2alpha in human SW620 organoids transfected with EcadPro-RFP reporter assessed as reversion of epithelial-mesenchymal transition by measuring increase in E-cadherin expression after 72 hrs by Hoechst 33342 staining based mCherryRFP reporter gene assay; method in brief: as §1

Row | Structure (SMILES) | EC50 [1] | EC50 [2]
1 | CC(=O)Nc1ccc2c(-c3cc(F)ccc3O)ccnc2c1O | 1.2 µM | 1.6 µM
2 | O=C(CCN1CCOCC1)Nc1ccc2c(-c3cc4ccccc4o3)ccnc2c1O | 2.4 µM | 3 µM
3 | CC(=O)Nc1ccc2c(-c3cccs3)ccnc2c1O | 1.2 µM | 1.1 µM
4 | O=C(CCN1CCOCC1)Nc1ccc2c(-c3cc(F)ccc3O)ccnc2c1O | 1.9 µM | 1.2 µM
5 | CC(=O)Nc1ccc2c(-c3cc4ccccc4o3)ccnc2c1O | 3.5 µM | 5.4 µM

The remaining compounds from weak to strong by EC50 [1], led by results:

Row | EC50 [1] | EC50 [2] | Structure (SMILES)
6 | 9.5 µM | 5.5 µM | CC(=O)Nc1ccc(-c2ccnc3c(O)c(NC(C)=O)ccc23)cc1
7 | 4.7 µM | 3.1 µM | CC(C)(C)C(=O)Nc1ccc2c(-c3ccccc3)ccnc2c1O
8 | 4 µM | 9 µM | COc1cc(NC(C)=O)c(O)c2nccc(-c3ccccc3NC(=O)c3ccccc3)c12
9 | 1.7 µM | 3.4 µM | CC(=O)Nc1ccc2c(-c3ccoc3)ccnc2c1O
10 | 1 µM | 3.3 µM | O=C(CN1CCOCC1)Nc1ccc2c(-c3cc4ccccc4o3)ccnc2c1O
